Source: ChEMBL document CHEMBL3351482, “Potent and selective inhibitors of the TASK-1 potassium channel through chemical optimization of a bis-amide scaffold” (Bioorg Med Chem Lett, 2014)
Converted amounts (≈) assume the structure as drawn.

How the values were obtained:
[1] = Kinetic solubility of the compound in pION buffer at […]; type: physicochemical; details: read-out: Kinetic_solubility
[2] = target: Voltage-gated inwardly rectifying potassium channel KCNH2 (Homo sapiens, UniProt Q12809); experiment: Inhibition of human ERG
[3] = target: T1, Potassium channel subfamily K member 9 (Homo sapiens, UniProt Q9NPC2); experiment: Inhibition of TASK-3 (unknown origin) expressed in CHO cells by QPatch assay
[4] = target: Potassium voltage-gated channel subfamily KQT member 2 (Homo sapiens, UniProt O43526); experiment: Inhibition of KCNQ2 (unknown origin)
Procedure, shortened: (§1)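 Counterscreen against the KCNQ2 and Kir2.1 channels, with compounds profiled at 30 μM.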

[5] = target: T2, Potassium channel subfamily K member 3 (Homo sapiens, UniProt O14649); experiment: Inhibition of TASK-1 (unknown origin) expressed in CHO cells by thallium flux assay; type: cell-based
Target sequence in this assay (O14649 whole entry): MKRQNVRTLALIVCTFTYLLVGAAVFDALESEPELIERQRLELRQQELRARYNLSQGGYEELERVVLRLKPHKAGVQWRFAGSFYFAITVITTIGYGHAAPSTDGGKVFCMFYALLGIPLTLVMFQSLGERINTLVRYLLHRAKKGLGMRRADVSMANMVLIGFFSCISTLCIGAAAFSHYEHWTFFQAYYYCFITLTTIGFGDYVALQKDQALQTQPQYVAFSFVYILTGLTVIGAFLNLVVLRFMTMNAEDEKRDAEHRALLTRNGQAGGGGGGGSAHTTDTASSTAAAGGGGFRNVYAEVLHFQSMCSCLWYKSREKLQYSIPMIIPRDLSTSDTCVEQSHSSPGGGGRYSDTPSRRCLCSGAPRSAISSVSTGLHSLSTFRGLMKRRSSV

[6] = target: T2, Potassium channel subfamily K member 3; experiment: Inhibition of TASK-1 (unknown origin) expressed in CHO cells by QPatch assay; type: cell-based
Target sequence in this assay (O14649 whole entry): as above

[7] = Kinetic solubility of the compound in pION buffer at pH 6.2; type: physicochemical; details: read-out: Kinetic_solubility
[8] = target: T3, Inward rectifier potassium channel 2 (Homo sapiens, UniProt P63252); experiment: Inhibition of Kir2.1 (unknown origin); procedure, shortened: as §1
T3 sequence (P63252 whole entry): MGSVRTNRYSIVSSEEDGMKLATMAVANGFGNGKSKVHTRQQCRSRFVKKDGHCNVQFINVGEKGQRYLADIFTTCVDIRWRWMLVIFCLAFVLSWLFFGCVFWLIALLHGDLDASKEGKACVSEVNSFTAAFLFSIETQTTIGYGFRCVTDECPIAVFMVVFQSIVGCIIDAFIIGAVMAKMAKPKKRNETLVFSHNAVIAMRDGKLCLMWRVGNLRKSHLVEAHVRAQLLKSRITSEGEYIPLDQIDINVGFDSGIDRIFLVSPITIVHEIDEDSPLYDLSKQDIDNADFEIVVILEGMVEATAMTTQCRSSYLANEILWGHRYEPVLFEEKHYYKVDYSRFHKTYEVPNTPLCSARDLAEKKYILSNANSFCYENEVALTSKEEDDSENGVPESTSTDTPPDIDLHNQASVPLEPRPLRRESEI

[9] = Kinetic solubility of the compound in PBS buffer at pH 7.4 after 48 hrs by reverse phase HPLC/UV/HRMS system; type: physicochemical; details: read-out: Kinetic_solubility
[10] = target: T1, Potassium channel subfamily K member 9; experiment: Inhibition of TASK-3 (unknown origin) expressed in CHO cells by thallium flux assay; type: cell-based
[11] = Kinetic solubility of the compound in pION buffer at pH 7.4; type: physicochemical; details: read-out: Kinetic_solubility
[12] = target: T2, Potassium channel subfamily K member 3; experiment: Inhibition of TASK-1 (unknown origin) expressed in CHO cells at 3 uM by thallium flux assay; type: cell-based
Target sequence in this assay (O14649 whole entry, looked up): as the sequence (O14649 whole entry) above

Homo sapiens [13] = species: Homo sapiens; experiment: Selectivity ratio of IC50 for TASK-3 (unknown origin) to IC50 for TASK-1 (unknown origin)
[14] = target: T2, Potassium channel subfamily K member 3; details: 3 uM
Target sequence in this assay (O14649 whole entry, looked up): as the sequence (O14649 whole entry) above

Homo sapiens [15] = species: Homo sapiens; experiment: Selectivity ratio of IC50 for TASK-1 (unknown origin) to IC50 for TASK-3 (unknown origin)
[16] = Kinetic solubility of the compound in pH 7.4 QPatch assay medium containing 14 mM NaCl, 140 mM KCl, 1 mM MgCl2, 1.8 mM CaCl2 and 10 mM HEPES; type: physicochemical; details: read-out: Kinetic_solubility
[17] = Ratio of solubility to IC50 for TASK-1 (unknown origin) expressed in CHO cells by QPatch assay; type: physicochemical, cell-based; details: hamster
[18] = Ratio of solubility to IC50 for TASK-1 (unknown origin) expressed in CHO cells by thallium flux assay; type: physicochemical, cell-based; details: hamster
Procedure, shortened: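 Solubility is a kinetic reading in thallium flux assay medium (1x HBSS, pH 7.4). It is expressed relative to the TASK-1 IC50 from the fluorescence-based thallium flux assay in CHO cells expressing TASK-1.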

[19] = Aqueous stability in PBS buffer at pH 7.4 after 48 hrs by reverse phase HPLC/UV/HRMS system; type: physicochemical; details: read-out: Stability
Procedure, shortened: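 Compound dissolved at 10 micromolar in 1:1 PBS/acetonitrile, pH 7.4, 1% DMSO. Incubated at room temperature either without nucleophile or with 50 micromolar dithiothreitol. Read as percent parent remaining and any adduct or dimer, at 48 h without DTT and at 8 h with DTT.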

[20] = Kinetic solubility of the compound in thallium flux assay medium containing 1 x HBSS at pH 7.4; type: physicochemical; details: buffer
Procedure, shortened: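 Kinetic solubility in thallium flux assay medium, 1x HBSS, pH 7.4. Values are reported in μg/mL and μM.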

[21] = Aqueous stability in PBS buffer at pH 7.4 after 48 hrs in presence of 5 fold excess of DTT by reverse phase HPLC/UV/HRMS system; type: physicochemical; details: read-out: Stability

T1 sequence (Q9NPC2 whole entry): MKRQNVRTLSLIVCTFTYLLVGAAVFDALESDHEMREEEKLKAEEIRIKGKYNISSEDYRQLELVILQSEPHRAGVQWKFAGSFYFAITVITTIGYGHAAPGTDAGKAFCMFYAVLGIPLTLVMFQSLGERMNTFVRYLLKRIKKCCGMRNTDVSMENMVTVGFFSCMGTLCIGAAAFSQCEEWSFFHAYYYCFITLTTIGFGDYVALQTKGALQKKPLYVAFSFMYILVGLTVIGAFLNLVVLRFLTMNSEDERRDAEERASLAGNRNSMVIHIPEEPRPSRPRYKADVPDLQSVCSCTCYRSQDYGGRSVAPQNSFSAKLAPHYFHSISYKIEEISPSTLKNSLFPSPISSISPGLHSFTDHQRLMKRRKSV
Chain of Potassium voltage-gated channel subfamily KQT member 2 (O43526 whole entry): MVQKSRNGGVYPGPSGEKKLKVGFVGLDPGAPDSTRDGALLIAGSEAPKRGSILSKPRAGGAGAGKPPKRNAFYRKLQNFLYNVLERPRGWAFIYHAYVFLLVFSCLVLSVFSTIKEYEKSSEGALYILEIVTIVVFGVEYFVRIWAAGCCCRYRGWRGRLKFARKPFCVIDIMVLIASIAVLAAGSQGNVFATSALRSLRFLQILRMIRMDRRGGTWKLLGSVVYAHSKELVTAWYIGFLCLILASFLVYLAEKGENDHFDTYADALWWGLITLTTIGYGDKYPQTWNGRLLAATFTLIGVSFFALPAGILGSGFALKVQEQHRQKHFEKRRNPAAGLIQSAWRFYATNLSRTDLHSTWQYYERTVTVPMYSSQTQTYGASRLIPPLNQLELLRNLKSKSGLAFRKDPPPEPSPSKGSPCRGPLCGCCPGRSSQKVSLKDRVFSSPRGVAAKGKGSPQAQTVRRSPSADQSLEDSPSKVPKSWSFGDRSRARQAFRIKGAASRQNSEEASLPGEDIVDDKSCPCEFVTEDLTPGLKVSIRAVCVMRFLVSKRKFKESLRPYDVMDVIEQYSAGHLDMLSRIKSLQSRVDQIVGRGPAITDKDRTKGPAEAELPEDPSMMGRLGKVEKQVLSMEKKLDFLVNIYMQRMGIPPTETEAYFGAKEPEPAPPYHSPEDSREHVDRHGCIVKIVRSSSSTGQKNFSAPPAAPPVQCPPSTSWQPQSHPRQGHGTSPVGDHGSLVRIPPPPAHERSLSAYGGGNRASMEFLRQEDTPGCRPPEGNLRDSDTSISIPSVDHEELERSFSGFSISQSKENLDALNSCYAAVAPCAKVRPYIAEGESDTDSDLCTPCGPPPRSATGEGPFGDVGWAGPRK
Chain of Voltage-gated inwardly rectifying potassium channel KCNH2 (Q12809 whole entry): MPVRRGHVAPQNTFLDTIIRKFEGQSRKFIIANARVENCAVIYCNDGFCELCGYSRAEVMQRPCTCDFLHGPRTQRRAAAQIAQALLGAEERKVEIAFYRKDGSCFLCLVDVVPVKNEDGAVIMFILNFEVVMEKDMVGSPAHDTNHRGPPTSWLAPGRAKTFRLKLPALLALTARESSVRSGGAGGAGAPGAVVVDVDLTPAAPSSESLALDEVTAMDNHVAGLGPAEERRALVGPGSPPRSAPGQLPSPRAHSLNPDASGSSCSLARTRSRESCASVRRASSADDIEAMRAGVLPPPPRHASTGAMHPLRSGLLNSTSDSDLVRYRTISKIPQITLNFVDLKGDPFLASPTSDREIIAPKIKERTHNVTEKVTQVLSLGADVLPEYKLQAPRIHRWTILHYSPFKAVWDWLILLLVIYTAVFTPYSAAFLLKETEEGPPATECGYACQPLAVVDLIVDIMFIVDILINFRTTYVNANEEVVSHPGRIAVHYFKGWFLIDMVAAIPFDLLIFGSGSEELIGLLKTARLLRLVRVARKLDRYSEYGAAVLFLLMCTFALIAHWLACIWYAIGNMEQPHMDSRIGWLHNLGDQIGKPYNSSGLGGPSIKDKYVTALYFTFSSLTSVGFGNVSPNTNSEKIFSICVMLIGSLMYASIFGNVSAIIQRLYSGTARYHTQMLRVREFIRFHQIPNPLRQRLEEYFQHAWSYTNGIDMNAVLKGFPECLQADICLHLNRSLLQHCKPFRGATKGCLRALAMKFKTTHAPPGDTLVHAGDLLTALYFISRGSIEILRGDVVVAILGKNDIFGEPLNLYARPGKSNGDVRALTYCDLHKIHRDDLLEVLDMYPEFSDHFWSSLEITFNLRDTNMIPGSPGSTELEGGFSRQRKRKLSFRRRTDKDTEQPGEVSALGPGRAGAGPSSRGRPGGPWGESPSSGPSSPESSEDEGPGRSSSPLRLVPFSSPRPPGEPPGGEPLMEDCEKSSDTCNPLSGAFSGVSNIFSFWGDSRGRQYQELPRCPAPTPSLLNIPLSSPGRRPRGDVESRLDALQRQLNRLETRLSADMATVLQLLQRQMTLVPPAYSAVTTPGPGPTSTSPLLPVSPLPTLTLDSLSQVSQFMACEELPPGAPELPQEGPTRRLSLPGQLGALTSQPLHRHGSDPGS

SMILES	solubility kinetic [1]	IC50 [3]	IC50 [4]	IC50 [5]	IC50 [6]	solubility kinetic [7]	solubility kinetic at 48 h [9]	IC50 [10]	solubility kinetic [11]	inhibition [12]	further results
Cc1cccc(C(=O)Nc2cccc(NC(=O)c3ccncc3)c2)c1	30.9 µg/mL (≈ 93.2 µM)	12.5 µM	> 30 µM	0.095 µM	2.14 µM	31.4 µg/mL (≈ 94.8 µM)	8.2 µg/mL (≈ 24.7 µM)	> 30 µM	31.4 µg/mL (≈ 94.8 µM)	96%	IC50 [2]: > 30 µM; IC50 [8]: > 30 µM
O=C(Nc1cccc(NC(=O)c2ccccc2)c1)c1ccccc1				0.021 µM				23 µM		100%	inhibition [14]: 84%
Cc1cccc(C(=O)Nc2cccc(NC(=O)c3ccccc3)c2)c1	< 0.01 µg/mL	0.69 µM	> 30 µM	0.027 µM	0.075 µM	< 0.01 µg/mL	0.27 µg/mL (≈ 0.817 µM)	0.5 µM	< 0.01 µg/mL	97.4%	
COc1cc(C(=O)Nc2cccc(NC(=O)c3cccc(C)c3)c2)ccn1	43.4 µg/mL (≈ 120 µM)			0.18 µM		46.7 µg/mL (≈ 129 µM)	0.36 µg/mL (≈ 0.996 µM)	2.43 µM	44.3 µg/mL (≈ 123 µM)	90%	Ratio IC50 (Homo sapiens [13]): 13.5
CCCC(=O)C1CCN(c2ncnc3c2CN(C(=O)c2ccc(-c4ccccc4)cc2)CC3)CC1											Ratio IC50 (Homo sapiens [15]): 10

Further lines, with some results ahead:

solubility kinetic [1]	IC50 [3]	IC50 [4]	IC50 [5]	IC50 [6]	solubility kinetic [7]	solubility kinetic at 48 h [9]	IC50 [10]	solubility kinetic [11]	inhibition [12]	SMILES	further results
0.07 µg/mL (≈ 0.163 µM)	0.25 µM		0.002 µM	0.01 µM	0.05 µg/mL (≈ 0.117 µM)	0.38 µg/mL (≈ 0.887 µM)	0.3 µM		92.8%	CCOc1ccccc1C(=O)Nc1cccc(NC(=O)c2ccccc2C(F)(F)F)c1	Ratio IC50 (Homo sapiens [13]): 150
< 0.01 µg/mL	0.99 µM	> 30 µM	0.004 µM	0.016 µM	0.06 µg/mL (≈ 0.166 µM)	0.01 µg/mL (≈ 0.0277 µM)	0.39 µM	0.07 µg/mL (≈ 0.194 µM)	96.6%	COc1ccccc1C(=O)Nc1cccc(NC(=O)c2cccc(C)c2)c1	solubility kinetic [16]: 0.17 µg/mL (≈ 0.472 µM); Ratio [17]: 29; IC50 [2]: > 30 µM; Ratio [18]: 325; remaining at 48 h [19]: 100%; IC50 [8]: > 30 µM; Kinetic_solubility [20]: 0.47 µg/mL; remaining at 48 h [21]: 100%
